The nature of experiment [1]: Inhibition of Staphylococcus aureus MraY by fluorescence assay. In outline: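 Purified S. aureus MraY was given UDP-MurNAc-dansylpentapeptide as substrate. Formation of dansylated lipid I was followed by fluorescence enhancement (excitation 355 nm, emission 535 nm).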
Experiment [2] has as its system Pseudomonas aeruginosa. Description: Antibacterial activity against Pseudomonas aeruginosa YY165 deltamexB mutant assessed as growth inhibition after 20 hrs by microdilution method. The class given is functional. The conditions noted are these: YY165, 20 h. In outline:
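Broth microdilution per CLSI in cation-adjusted Mueller–Hinton broth; serial 2-fold compound dilutions inoculated with 5 × 10⁴ CFU per well (0.1 mL), incubated 35 °C for 20 h, then MIC scored. Strain YY165 is a MexB deletion mutant lacking the inner-membrane transporter of the MexAB-OprM efflux system.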
(Broth dilution looks for growth in wells or tubes with falling amounts of substance.)

Experiment [3] concerns Pseudomonas aeruginosa. The experiment is described as follows: Antibacterial activity against Pseudomonas aeruginosa PAO1 assessed as growth inhibition after 20 hrs by microdilution method. The class given is functional. The conditions noted are these: PAO1, 20 h. Put shortly: (§1)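 Broth microdilution per CLSI in cation-adjusted Mueller-Hinton broth, using serial 2-fold compound dilutions. Each strain was inoculated at 5 × 10⁴ CFU per well in 0.1 mL. Plates were incubated at 35 °C for 20 h, and the MIC was then scored.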

The subject of experiment [4] is Pseudomonas aeruginosa. The experiment is described as follows: Antibacterial activity against Pseudomonas aeruginosa ATCC 27853 assessed as growth inhibition after 20 hrs by microdilution method. Format: functional. The conditions noted are these: ATCC 27853, 20 h. Put shortly: as §1
The test system of experiment [5] is Pseudomonas aeruginosa. Description: Antibacterial activity against Pseudomonas aeruginosa ATCC 25619 assessed as growth inhibition after 20 hrs by microdilution method. Format: functional. As to conditions: ATCC 25619, 20 h. In outline:
as §1

Experiment [6] concerns Pseudomonas aeruginosa. Description: Antibacterial activity against clinical isolate Pseudomonas aeruginosa SR27156 assessed as growth inhibition after 20 hrs by microdilution method. Format: functional. As to conditions: SR27156, 20 h. In outline:
as §1

Values after ≈ are worked out from the molar mass of the structure shown.

By IC50 is commonly meant the point on the concentration scale where inhibition reaches its midpoint. Read a high IC50 as weaker potency in that assay. For orientation: MIC means the lowest concentration found to suppress growth. In the case of `CCCCCCCCCCCCCCC[C@H](NC(=O)[C@@H](NC(=O)N[C@H](C(=O)O)C(C)C)[C@@H]1CCNC(=N)N1)C(=O)NCCCN[C@H](C(=O)O)[C@H](O[C@@H]1O[C@H](CN)[C@@H](O)[C@H]1O)[C@H]1O[C@@H](n2ccc(=O)[nH]c2=O)[C@H](O)[C@@H]1O`, half-maximal inhibition in experiment [1] (IC50) required 1.1 nM. The minimal inhibitory concentration (MIC) in the experiment on Pseudomonas aeruginosa [2], in the experiment with Pseudomonas aeruginosa [3], in the experiment with Pseudomonas aeruginosa [4], with Pseudomonas aeruginosa [5] and with Pseudomonas aeruginosa [6] was over 64 µg/mL throughout.

In experiment [1], `CCCCCCCCCCCCCCC[C@H](NC(=O)[C@@H](NC(=O)N[C@H](C(=O)O)C(C)C)[C@H]1CCNC(=N)N1)C(=O)NCCCN[C@H](C(=O)O)[C@H](O[C@@H]1O[C@H](CN)[C@@H](O)[C@H]1O)[C@H]1O[C@@H](n2ccc(=O)[nH]c2=O)[C@H](O)[C@@H]1O` registered an IC50 of 0.8 nM. In addition, the MIC in the experiment with Pseudomonas aeruginosa [2], with Pseudomonas aeruginosa [3], with Pseudomonas aeruginosa [4], in the experiment on Pseudomonas aeruginosa [5] and in the experiment on Pseudomonas aeruginosa [6] was over 64 µg/mL in each case.

As to `CCCCCCCCCCCCCCC[C@H](NC(=O)[C@H](CCCNC(=N)N)NC(=O)N[C@H](C(=O)O)C(C)C)C(=O)NCCCN[C@H](C(=O)O)[C@H](O[C@@H]1O[C@H](CN)[C@@H](O)[C@H]1O)[C@H]1O[C@@H](n2ccc(=O)[nH]c2=O)[C@H](O)[C@@H]1O`, in experiment [1], the IC50 was determined as 0.7 nM. Also, the MIC in the experiment with Pseudomonas aeruginosa [2], with Pseudomonas aeruginosa [3], with Pseudomonas aeruginosa [4], in the experiment with Pseudomonas aeruginosa [5] and with Pseudomonas aeruginosa [6] was over 64 µg/mL throughout.

In experiment [1], `CCCCCCCCCCCCCCC[C@H](NC(=O)[C@H](CCCN)NC(=O)N[C@H](C(=O)O)C(C)C)C(=O)NCCCN[C@H](C(=O)O)[C@H](O[C@@H]1O[C@H](CN)[C@@H](O)[C@H]1O)[C@H]1O[C@@H](n2ccc(=O)[nH]c2=O)[C@H](O)[C@@H]1O` displayed an IC50 of 0.8 nM. The MIC in the experiment on Pseudomonas aeruginosa [2], in the experiment with Pseudomonas aeruginosa [3], in the experiment with Pseudomonas aeruginosa [4], in the experiment on Pseudomonas aeruginosa [5] and with Pseudomonas aeruginosa [6] was over 64 µg/mL in each case.

In the case of `CCCCCCCCCCCCCCC[C@H](NC(=O)[C@@H](NC(=O)OCc1ccccc1)[C@@H]1CCNC(=N)N1)C(=O)NCCCN[C@H](C(=O)O)[C@H](O[C@@H]1O[C@H](CN)[C@@H](O)[C@H]1O)[C@H]1O[C@@H](n2ccc(=O)[nH]c2=O)[C@H](O)[C@@H]1O`, in experiment [1], inhibition was half-maximal at 4.2 nM (IC50). In addition, the MIC in the experiment on Pseudomonas aeruginosa [2], in the experiment with Pseudomonas aeruginosa [3], in the experiment with Pseudomonas aeruginosa [4], in the experiment on Pseudomonas aeruginosa [5] and with Pseudomonas aeruginosa [6] was over 64 µg/mL in each case.

`CCCCCCCCCCCCCCC[C@H](NC(=O)[C@@H](N)[C@@H]1CCNC(=N)N1)C(=O)NCCCN[C@H](C(=O)O)[C@H](O[C@@H]1O[C@H](CN)[C@@H](O)[C@H]1O)[C@H]1O[C@@H](n2ccc(=O)[nH]c2=O)[C@H](O)[C@@H]1O`: the IC50 in experiment [1] stood at 2.4 nM. The MIC with Pseudomonas aeruginosa [2] is 32 µg/mL (≈ 34.5 µM); with Pseudomonas aeruginosa [3], over 64 µg/mL; with Pseudomonas aeruginosa [4] it was over 64 µg/mL; with Pseudomonas aeruginosa [5] it was over 64 µg/mL; in the experiment on Pseudomonas aeruginosa [6], 64 µg/mL (≈ 69 µM).

Regarding `CCCCCCCCCCCCCCC[C@H](NC(=O)[C@@H](N)CCCN)C(=O)NCCCN[C@H](C(=O)O)[C@H](O[C@@H]1O[C@H](CN)[C@@H](O)[C@H]1O)[C@H]1O[C@@H](n2ccc(=O)[nH]c2=O)[C@H](O)[C@@H]1O`, the IC50 in experiment [1] turned out to be 3.8 nM. Further, the minimum inhibitory concentration (MIC) in the experiment on Pseudomonas aeruginosa [2] is 32 µg/mL (≈ 36.1 µM); in the experiment with Pseudomonas aeruginosa [3], 64 µg/mL (≈ 72.1 µM); in the experiment on Pseudomonas aeruginosa [4], 64 µg/mL (≈ 72.1 µM); with Pseudomonas aeruginosa [5], 32 µg/mL (≈ 36.1 µM); in the experiment on Pseudomonas aeruginosa [6] it was 32 µg/mL (≈ 36.1 µM).

Take `CCCCCCCCCCCCCCC[C@H](NC(=O)[C@@H](N)CCCNC(=N)N)C(=O)NCCCN[C@H](C(=O)O)[C@H](O[C@@H]1O[C@H](CN)[C@@H](O)[C@H]1O)[C@H]1O[C@@H](n2ccc(=O)[nH]c2=O)[C@H](O)[C@@H]1O`: the IC50 in experiment [1] was found to be 2.2 nM. Besides, the MIC with Pseudomonas aeruginosa [2] amounted to 8 µg/mL (≈ 8.61 µM); in the experiment with Pseudomonas aeruginosa [3] it was 16 µg/mL (≈ 17.2 µM); in the experiment on Pseudomonas aeruginosa [4], 32 µg/mL (≈ 34.4 µM); with Pseudomonas aeruginosa [5], 8 µg/mL (≈ 8.61 µM); in the experiment with Pseudomonas aeruginosa [6], 16 µg/mL (≈ 17.2 µM).

As for `CCCCCCCCCCCCCCC[C@H](NC(=O)[C@@H](N)CCCSC)C(=O)NCCCN[C@H](C(=O)O)[C@H](O[C@@H]1O[C@H](CN)[C@@H](O)[C@H]1O)[C@H]1O[C@@H](n2ccc(=O)[nH]c2=O)[C@H](O)[C@@H]1O`, in experiment [1], the IC50 is 8.5 nM. For the same molecule, the MIC in the experiment with Pseudomonas aeruginosa [2] was 16 µg/mL (≈ 17.4 µM); in the experiment on Pseudomonas aeruginosa [3], over 64 µg/mL; in the experiment on Pseudomonas aeruginosa [4] it was 64 µg/mL (≈ 69.7 µM); with Pseudomonas aeruginosa [5], 16 µg/mL (≈ 17.4 µM); in the experiment on Pseudomonas aeruginosa [6], 64 µg/mL (≈ 69.7 µM).

Molecule `CCCCCCCCCCCCCCC[C@H](N)C(=O)NCCCN[C@H](C(=O)O)[C@H](O[C@@H]1O[C@H](CN)[C@@H](O)[C@H]1O)[C@H]1O[C@@H](n2ccc(=O)[nH]c2=O)[C@H](O)[C@@H]1O` had an IC50 in experiment [1] of 2.6 nM. Besides, the MIC is 32 µg/mL (≈ 41.4 µM) with Pseudomonas aeruginosa [2]; over 64 µg/mL with Pseudomonas aeruginosa [3]; over 64 µg/mL with Pseudomonas aeruginosa [4]; 32 µg/mL (≈ 41.4 µM) in the experiment on Pseudomonas aeruginosa [5]; over 64 µg/mL in the experiment with Pseudomonas aeruginosa [6].

`CCCCCCCCCCCCCCC[C@H](NC(C)=O)C(=O)NCCCN[C@H](C(=O)O)[C@H](O[C@@H]1O[C@H](CN)[C@@H](O)[C@H]1O)[C@H]1O[C@@H](n2ccc(=O)[nH]c2=O)[C@H](O)[C@@H]1O`: in experiment [1], the IC50 amounted to 2.7 nM. Further, the MIC in the experiment on Pseudomonas aeruginosa [2] is 32 µg/mL (≈ 39.3 µM); in the experiment with Pseudomonas aeruginosa [3] it was 64 µg/mL (≈ 78.5 µM); with Pseudomonas aeruginosa [4], over 64 µg/mL; in the experiment with Pseudomonas aeruginosa [5] it was 32 µg/mL (≈ 39.3 µM); with Pseudomonas aeruginosa [6] it was 64 µg/mL (≈ 78.5 µM).

`CCCCCCCCCCCCCCC[C@H](NC(=O)c1ccccc1)C(=O)NCCCN[C@H](C(=O)O)[C@H](O[C@@H]1O[C@H](CN)[C@@H](O)[C@H]1O)[C@H]1O[C@@H](n2ccc(=O)[nH]c2=O)[C@H](O)[C@@H]1O` registered an IC50 in experiment [1] of 29.6 nM. Moreover, the MIC in the experiment on Pseudomonas aeruginosa [2], with Pseudomonas aeruginosa [3], in the experiment on Pseudomonas aeruginosa [4], in the experiment on Pseudomonas aeruginosa [5] and in the experiment with Pseudomonas aeruginosa [6] was over 64 µg/mL each time.

Molecule `CCCCCCCCCCCCCCC[C@H](NC(=O)c1ccccn1)C(=O)NCCCN[C@H](C(=O)O)[C@H](O[C@@H]1O[C@H](CN)[C@@H](O)[C@H]1O)[C@H]1O[C@@H](n2ccc(=O)[nH]c2=O)[C@H](O)[C@@H]1O` came in with an IC50 in experiment [1] of 6.4 nM. Moreover, the minimal inhibitory concentration (MIC) was over 64 µg/mL in the experiment with Pseudomonas aeruginosa [2]; over 64 µg/mL in the experiment with Pseudomonas aeruginosa [3]; over 64 µg/mL in the experiment on Pseudomonas aeruginosa [4]; 64 µg/mL (≈ 72.9 µM) in the experiment with Pseudomonas aeruginosa [5]; over 64 µg/mL in the experiment with Pseudomonas aeruginosa [6].

In turn, `CCCCCCCCCCCCCCC[C@H](NC(=O)c1cccnc1)C(=O)NCCCN[C@H](C(=O)O)[C@H](O[C@@H]1O[C@H](CN)[C@@H](O)[C@H]1O)[C@H]1O[C@@H](n2ccc(=O)[nH]c2=O)[C@H](O)[C@@H]1O` gave a 50% inhibitory concentration (IC50) in experiment [1] of 9.6 nM. In addition, the MIC was over 64 µg/mL in the experiment with Pseudomonas aeruginosa [2]; over 64 µg/mL in the experiment on Pseudomonas aeruginosa [3]; over 64 µg/mL with Pseudomonas aeruginosa [4]; 64 µg/mL (≈ 72.9 µM) with Pseudomonas aeruginosa [5]; over 64 µg/mL in the experiment with Pseudomonas aeruginosa [6].

As for `C[C@@H](O)[C@H]1C(=O)N2C(C(=O)O)=C(S[C@@H]3CN[C@H](CNS(N)(=O)=O)C3)[C@H](C)[C@H]12` [DORIPENEM], the MIC with Pseudomonas aeruginosa [2] was 0.25 µg/mL (≈ 0.595 µM); in the experiment with Pseudomonas aeruginosa [3], 0.5 µg/mL (≈ 1.19 µM); with Pseudomonas aeruginosa [4] it was 0.5 µg/mL (≈ 1.19 µM); in the experiment with Pseudomonas aeruginosa [5] it was 0.063 µg/mL (≈ 0.15 µM); in the experiment with Pseudomonas aeruginosa [6], 0.031 µg/mL (≈ 0.0737 µM).

Values taken from ChEMBL document CHEMBL3286247, “Expansion of Antibacterial Spectrum of Muraymycins toward Pseudomonas aeruginosa” (ACS Med Chem Lett, 2014).
